Measurements taken from ChEMBL document CHEMBL1126202, “Dual-action penems and carbapenems” (J Med Chem, 1992).

Tests used:
[1] = target: T1, Penicillin-binding protein 1 (Staphylococcus aureus (strain COL)) (UniProt F4NA86); experiment: Concentration inhibiting [14C]- Penicillin G binding to Staphylococcus aureus ATCC 29213 Penicillin binding protein 1 87 kDa
T1 sequence (whole entry): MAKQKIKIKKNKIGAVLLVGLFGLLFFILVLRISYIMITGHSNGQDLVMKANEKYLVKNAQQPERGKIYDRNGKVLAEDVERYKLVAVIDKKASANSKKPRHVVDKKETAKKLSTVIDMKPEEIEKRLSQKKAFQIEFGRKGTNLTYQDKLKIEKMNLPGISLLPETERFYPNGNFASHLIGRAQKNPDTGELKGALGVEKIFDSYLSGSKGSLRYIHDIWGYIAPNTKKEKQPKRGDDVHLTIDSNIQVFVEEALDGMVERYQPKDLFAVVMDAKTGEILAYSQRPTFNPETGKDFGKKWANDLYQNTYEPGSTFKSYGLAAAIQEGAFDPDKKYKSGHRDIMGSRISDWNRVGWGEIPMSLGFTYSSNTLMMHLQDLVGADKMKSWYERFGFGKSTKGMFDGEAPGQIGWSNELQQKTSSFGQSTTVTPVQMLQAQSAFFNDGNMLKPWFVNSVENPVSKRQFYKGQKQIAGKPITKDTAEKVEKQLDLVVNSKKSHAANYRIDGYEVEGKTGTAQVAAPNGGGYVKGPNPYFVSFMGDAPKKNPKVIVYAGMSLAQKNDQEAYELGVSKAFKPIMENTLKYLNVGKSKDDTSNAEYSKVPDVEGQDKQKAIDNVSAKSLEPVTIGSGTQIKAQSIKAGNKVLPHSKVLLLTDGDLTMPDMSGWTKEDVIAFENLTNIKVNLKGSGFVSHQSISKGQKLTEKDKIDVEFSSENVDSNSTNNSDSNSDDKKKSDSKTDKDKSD

[2] = system: Penicillin-binding protein 3 FtsI (Escherichia coli K-12); experiment: Concentration inhibiting [14C]- Penicillin G binding to Escherichia coli UB1005 PBP3 (penicillin binding protein) 60 kDa
[3] = target: T2, Penicillin-binding protein 2b (Staphylococcus aureus) (UniProt Q9XDB3); experiment: Concentration inhibiting [14C]- Penicillin G binding to Staphylococcus aureus ATCC 29213 Penicillin binding protein 3, 85 kDa
T2 sequence (whole entry): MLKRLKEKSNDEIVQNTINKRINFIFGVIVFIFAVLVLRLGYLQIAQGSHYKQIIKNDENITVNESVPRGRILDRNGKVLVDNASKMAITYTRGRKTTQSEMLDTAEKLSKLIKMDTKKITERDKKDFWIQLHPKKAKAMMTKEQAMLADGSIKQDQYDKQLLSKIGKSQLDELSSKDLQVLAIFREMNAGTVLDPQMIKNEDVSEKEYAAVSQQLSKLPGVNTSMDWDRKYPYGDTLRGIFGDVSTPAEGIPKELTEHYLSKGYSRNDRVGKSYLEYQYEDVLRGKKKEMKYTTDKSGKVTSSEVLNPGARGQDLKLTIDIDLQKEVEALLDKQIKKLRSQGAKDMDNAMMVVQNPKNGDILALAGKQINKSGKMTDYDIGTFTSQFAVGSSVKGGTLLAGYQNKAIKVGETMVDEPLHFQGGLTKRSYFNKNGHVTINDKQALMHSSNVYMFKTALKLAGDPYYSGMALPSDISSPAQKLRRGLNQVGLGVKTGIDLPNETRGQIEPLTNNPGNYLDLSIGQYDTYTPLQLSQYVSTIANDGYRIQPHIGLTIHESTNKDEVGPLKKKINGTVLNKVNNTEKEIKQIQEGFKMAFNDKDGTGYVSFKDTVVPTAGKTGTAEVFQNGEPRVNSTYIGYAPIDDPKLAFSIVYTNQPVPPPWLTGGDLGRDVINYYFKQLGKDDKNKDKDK

[4] = system: Streptococcus pneumoniae; experiment: In vitro antibacterial activity against Streptococcus pneumoniae 6301; type: functional
In short: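 Streptococcal MICs were determined by agar dilution on brain heart infusion agar supplemented with 20 units/mL bovine liver catalase. Final concentrations were 128 to 0.0156 μg/mL from 2-fold dilutions. Inocula were overnight broth cultures diluted 100-fold, applied by Steers replicator.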

[5] = system: Bacteroides fragilis; experiment: In vitro antibacterial activity against Bacteroides fragilis S2; type: functional
In short: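 Anaerobic MICs were determined in microtiter plates in Schaedler's broth supplemented with coenzyme I and hemin. Incubation was under an oxygen-free hydrogen-carbon dioxide atmosphere.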

[6] = system: Serratia marcescens; experiment: In vitro antibacterial activity against Serratia marcescens SM (constitutive beta-lactamase producer); type: functional
In short: (§1)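 MIC was determined by agar dilution on Mueller-Hinton agar. Serial 2-fold aqueous dilutions were diluted 10-fold in agar to give final concentrations of 128 to 0.0156 μg/mL. Plates were inoculated by Steers replicator with overnight broth cultures diluted 100-fold.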

[7] = system: Hathewaya histolytica; experiment: In vitro antibacterial activity against Clostridium histolyticum 503-86; type: functional
[8] = system: Escherichia coli; experiment: Minimum inhibitory concentration inhibiting [14C]- Penicillin G binding to Escherichia coli UB1005 PBPs.
[9] = system: Klebsiella pneumoniae; experiment: In vitro antibacterial activity against Klebsiella pneumoniae A; type: functional; in short: as §1
[10] = system: Enterobacter cloacae; experiment: In vitro antibacterial activity against Enterobacter cloacae P99 (constitutive beta-lactamase producer); type: functional
[11] = system: Staphylococcus aureus; experiment: In vitro antibacterial activity against Staphylococcus aureus 753 (constitutive beta-lactamase producer); type: functional; in short: as §1

In the case of `C[C@@H](O)[C@H]1C(=O)N2C(C(=O)[O-])=C(COC(=O)c3cn(CCF)c4c(F)c(N5CCN(C)CC5)c(F)cc4c3=O)S[C@H]12.[Na+]`, the IC90 [1] is reported as 0.5 µg/mL and the IC90 [2] is reported as 30 µg/mL.

In the case of `C[C@@H](O)[C@H]1C(=O)N2C(C(=O)[O-])=C(COC(=O)N3CCN(c4cc5c(cc4F)c(=O)c(C(=O)O)cn5C4CC4)CC3)S[C@H]12.[Na+]`, the IC90 [3] is reported as 2 µg/mL.

Compound `C[C@@H](O)[C@H]1C(=O)N2C(C(=O)[O-])=C(CO)S[C@H]12.[Na+]` has an MIC [4] of 0.125 µg/mL, an MIC [5] of under 0.125 µg/mL and an MIC [6] of 8 µg/mL. It also gave an MIC [7] of under 0.125 µg/mL, an MIC [8] of 4 µg/mL and an MIC [9] of 4 µg/mL. The MIC [10] was 8 µg/mL and the MIC [11] was 1 µg/mL.
